According to ChEMBL document CHEMBL2384924, “Antagonists for the orphan G-protein-coupled receptor GPR55 based on a coumarin scaffold” (J Med Chem, 2013):
Active and inactive are the calls of the source. Unless noted, the rule behind the calls is not given here.

Columns and labels:
[1] = biological target: T1, G-protein coupled receptor 55 (Homo sapiens, UniProt Q9Y2T6); assay: Agonist activity at human GPR55 transfected in CHO cells at 10 uM after 90 mins by beta-arrestin translocation assay; format: cell-based
T1 sequence (Q9Y2T6 whole entry, the tested form may be a part): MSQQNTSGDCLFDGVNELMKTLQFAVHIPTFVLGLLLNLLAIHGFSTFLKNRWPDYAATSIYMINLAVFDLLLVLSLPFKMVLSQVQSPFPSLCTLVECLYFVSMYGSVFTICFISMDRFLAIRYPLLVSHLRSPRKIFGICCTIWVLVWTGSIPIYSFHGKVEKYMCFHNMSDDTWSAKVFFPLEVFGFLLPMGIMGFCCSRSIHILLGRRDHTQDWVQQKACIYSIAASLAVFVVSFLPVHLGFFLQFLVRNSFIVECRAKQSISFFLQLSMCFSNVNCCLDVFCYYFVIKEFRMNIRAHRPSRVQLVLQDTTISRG
Outline: (§1)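 CHO cells stably expressing human GPR55 (β-galactosidase fragment complementation) were seeded at 20,000 cells/well in Opti-MEM with 2% FCS for 24 h at 37°C. Compound was diluted in PBS with 10% DMSO and 0.1% BSA, screened at 10 µM and incubated 90 min at 37°C. Galacton-Star/Emerald-II/lysis buffer (1:5:19) was added for 60 min at RT, then luminescence was read. Response is relative to 1 µM LPI (100%).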

Cannabinoid receptor 2 [2] = biological target: T2, Cannabinoid receptor 2 (Homo sapiens, UniProt P34972); assay: Displacement of [3H]-CP55,940 from human CB2 receptor transfected in CHOK1 cells at 10 uM; format: cell-based; settings: CHO-K1
T2 sequence (P34972 whole entry): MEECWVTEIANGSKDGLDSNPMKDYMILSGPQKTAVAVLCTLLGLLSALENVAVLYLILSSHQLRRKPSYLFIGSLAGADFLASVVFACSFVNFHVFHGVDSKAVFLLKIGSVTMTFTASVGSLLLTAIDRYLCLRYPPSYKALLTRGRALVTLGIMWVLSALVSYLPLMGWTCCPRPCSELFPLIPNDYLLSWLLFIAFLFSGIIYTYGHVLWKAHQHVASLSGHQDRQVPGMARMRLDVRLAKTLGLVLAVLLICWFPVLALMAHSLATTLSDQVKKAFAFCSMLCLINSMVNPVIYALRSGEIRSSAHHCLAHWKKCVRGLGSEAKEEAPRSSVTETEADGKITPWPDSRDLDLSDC
Outline: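 Competition binding used membranes from CHO cells stably expressing human CB2 (1 µg protein per vial) and [3H]CP55,940 at 0.1 nM final. Compound stocks were in DMSO (2.5% final). Compound was tested at 10 µM as % inhibition of radioligand binding. Three independent experiments in duplicate.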

Cannabinoid receptor 2 [3] = biological target: T2, Cannabinoid receptor 2; assay: Displacement of [3H]-CP55,940 from human CB2 receptor transfected in CHOK1 cells; format: cell-based, CHO-K1
Outline: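 CHO cells stably expressing human CB2 supplied the membranes, 1 µg protein per vial. Compounds were screened at 10 µM, and full competition curves were run where inhibition was about 50% or more. Three independent experiments in duplicate.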

Cannabinoid receptor 1 [4] = biological target: T3, Cannabinoid receptor 1 (Homo sapiens, UniProt P21554); assay: Displacement of [3H]-CP55,940 from human CB1 receptor transfected in CHOK1 cells at 10 uM; format: cell-based; settings: CHO-K1
T3 sequence (P21554 whole entry): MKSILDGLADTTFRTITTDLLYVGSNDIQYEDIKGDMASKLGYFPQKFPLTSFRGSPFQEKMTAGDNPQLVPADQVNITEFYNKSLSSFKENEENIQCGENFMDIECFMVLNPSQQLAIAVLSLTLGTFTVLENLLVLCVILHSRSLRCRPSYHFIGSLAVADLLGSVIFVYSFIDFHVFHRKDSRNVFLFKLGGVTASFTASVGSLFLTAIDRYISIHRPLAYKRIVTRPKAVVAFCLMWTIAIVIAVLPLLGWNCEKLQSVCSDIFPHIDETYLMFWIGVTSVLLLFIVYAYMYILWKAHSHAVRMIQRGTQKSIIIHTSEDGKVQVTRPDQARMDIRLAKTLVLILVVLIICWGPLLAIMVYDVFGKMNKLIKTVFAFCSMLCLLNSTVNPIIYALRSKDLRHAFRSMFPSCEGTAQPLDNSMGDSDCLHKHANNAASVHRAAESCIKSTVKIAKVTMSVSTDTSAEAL
Outline: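 Human CB1 from membrane preparations of stably transfected CHO cells, 25 µg protein per vial. Competition with [3H]CP55,940 at 0.1 nM final, with test compound at 10 µM, read as % inhibition of radioligand binding. Final DMSO 2.5%. Three independent experiments in duplicate.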

Cannabinoid receptor 1 [5] = biological target: T3, Cannabinoid receptor 1; assay: Displacement of [3H]-CP55,940 from human CB1 receptor transfected in CHOK1 cells; format: cell-based, CHO-K1
[6] = biological target: T4, N-arachidonyl glycine receptor (Homo sapiens) (UniProt Q14330); assay: Antagonist activity at human GPR18 transfected in CHO cells assessed as delta9-THC-induced beta-arrestin recruitment at 10 uM incubated 60 mins prior to delta9-THC addition by beta-arrestin translocation assay; format: cell-based; design: scale not given: the % may be the effect or the level left
T4 sequence (whole entry): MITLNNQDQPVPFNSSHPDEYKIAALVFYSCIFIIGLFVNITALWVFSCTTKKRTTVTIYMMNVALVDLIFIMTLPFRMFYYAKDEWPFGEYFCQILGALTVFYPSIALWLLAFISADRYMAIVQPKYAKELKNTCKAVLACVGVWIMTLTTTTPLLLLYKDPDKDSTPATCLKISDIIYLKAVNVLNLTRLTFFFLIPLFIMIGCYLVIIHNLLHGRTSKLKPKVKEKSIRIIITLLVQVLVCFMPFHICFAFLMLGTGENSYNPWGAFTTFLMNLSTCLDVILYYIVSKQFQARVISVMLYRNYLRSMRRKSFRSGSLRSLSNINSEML
Outline: (§2)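 CHO cells stably expressing human GPR18 were seeded at 20,000 cells/well for 24 h at 37°C. Compound in PBS/10% DMSO/0.1% BSA was added 60 min before the GPR18 agonist 3 at 10 µM. The supplier's detection reagent was used, and luminescence was read after 60 min at RT. Screening was at 10 µM (% inhibition); IC50 from concentration-inhibition curves. Three independent experiments in duplicate.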

[7] = biological target: T5, N-arachidonyl glycine receptor (Homo sapiens, UniProt Q14330); assay: Antagonist activity at human GPR18 transfected in CHO cells assessed as delta9-THC-induced beta-arrestin recruitment incubated 60 mins prior to delta9-THC addition by beta-arrestin translocation assay; format: cell-based; outline: as §2
T5 sequence (Q14330 whole entry): T4 sequence (whole entry)

[8] = biological target: T1, G-protein coupled receptor 55; assay: Antagonist activity at human GPR55 transfected in CHO cells assessed as inhibition of LPI-induced beta-arrestin recruitment incubated 60 mins prior to LPI addition by beta-arrestin translocation assay; format: cell-based
Outline: (§3)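 CHO cells stably expressing human GPR55 were seeded at 20,000 cells/well for 24 h at 37°C. Compound in PBS/10% DMSO/0.1% BSA was added 60 min before 1 µM LPI. Galacton-Star/Emerald-II/lysis buffer (pH 8) was applied for 60 min at RT, with luminescence read-out. Screening was at 10 µM (% inhibition). IC50 was measured where inhibition exceeded 60%. Three independent experiments in duplicate.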

Cannabinoid receptor 2 [9] = biological target: T2, Cannabinoid receptor 2; assay: Antagonist activity at human CB2 receptor expressed in CHOK1 cells assessed as inhibition of forskolin-stimulated cAMP level at 10 uM; format: functional, cell-based; settings: CHO-K1
Cannabinoid receptor 1 [10] = biological target: T3, Cannabinoid receptor 1; assay: Antagonist activity at human CB1 receptor expressed in CHOK1 cells assessed as inhibition of forskolin-stimulated cAMP level at 10 uM; format: functional, cell-based; settings: CHO-K1
Cannabinoid receptor 2 [11] = biological target: T2, Cannabinoid receptor 2; assay: Agonist activity at human CB2 receptor expressed in CHOK1 cells assessed as […] of forskolin-stimulated cAMP level at 10 uM; format: functional, cell-based; settings: CHO-K1
[12] = biological target: T1, G-protein coupled receptor 55; assay: Antagonist activity at human GPR55 expressed in HEK293 cells assessed as inhibition of LPI-induced beta-arrestin recruitment incubated 60 mins prior to LPI addition by beta-arrestin translocation assay; format: cell-based; design: scale not given: the % may be the effect or the level left
[13] = biological target: T1, G-protein coupled receptor 55; assay: Antagonist activity at human GPR55 transfected in CHO cells assessed as inhibition of LPI-induced beta-arrestin recruitment at 10 uM incubated 60 mins prior to LPI addition by beta-arrestin translocation assay; format: cell-based; design: scale not given: the % may be the effect or the level left; outline: as §3
[14] = biological target: T1, G-protein coupled receptor 55; assay: Antagonist activity at human GPR55 transfected in CHO cells assessed as inhibition of LPI-induced beta-arrestin recruitment incubated 60 mins prior to LPI addition by Gaddum method; format: cell-based
Outline: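 In the human GPR55 CHO β-arrestin luminescence assay, full LPI concentration-response curves were run without and with 3-4 antagonist concentrations. Antagonist was preincubated 1 h, then incubated with agonist […]. KB was estimated by the Gaddum method. Three independent experiments in duplicate.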

Cannabinoid receptor 1 [15] = biological target: T3, Cannabinoid receptor 1; assay: Agonist activity at human CB1 receptor expressed in CHOK1 cells assessed as […] of forskolin-stimulated cAMP level at 10 uM; format: functional, cell-based; settings: CHO-K1
[16] = biological target: T1, G-protein coupled receptor 55; assay: Agonist activity at human GPR55 transfected in CHO cells after 90 mins by beta-arrestin translocation assay relative to LPI; format: cell-based; outline: as §1

Cc1cc2c(C(C)C)ccc(C)c2oc1=O
Activity [1]: inactive | Activity (Cannabinoid receptor 2 [2]): 0% | Ki (Cannabinoid receptor 2 [3]): > 10 µM | Activity (Cannabinoid receptor 1 [4]): 26% | Ki (Cannabinoid receptor 1 [5]): > 10 µM | Activity [6]: 11% | IC50 [7]: > 10 µM | IC50 [8]: 3.45 µM

CCCCCc1cc(O)c2cc(Cc3cccc(O)c3)c(=O)oc2c1
inhibition (Cannabinoid receptor 2 [9]): Active | inhibition (Cannabinoid receptor 1 [10]): Active | Activity [1]: inactive | Activity [6]: 27% | IC50 [7]: > 10 µM | IC50 [8]: 10.6 µM

Cc1ccc(C(C)C)c2cc(Cc3ccccc3)c(=O)oc12
Activity [1]: inactive | Activity (Cannabinoid receptor 2 [2]): 24% | Ki (Cannabinoid receptor 2 [3]): > 10 µM | Activity (Cannabinoid receptor 1 [4]): 24% | Ki (Cannabinoid receptor 1 [5]): > 10 µM | Activity [6]: 12% | IC50 [7]: > 10 µM | IC50 [8]: 5.33 µM

CCCCCc1cc(OC)c2cc(Cc3ccccc3C)c(=O)oc2c1
inhibition (Cannabinoid receptor 1 [10]): Active | Activity (Cannabinoid receptor 2 [11]): Active | Activity [1]: inactive | Activity [6]: 34% | IC50 [7]: > 10 µM | IC50 [8]: 5.08 µM

C=C(C)[C@@H]1CCC(C)=C[C@H]1c1c(O)cc(CCC)cc1O
Activity [12]: 56%

CCCCCCCC(C)(C)c1cc(OC)c2cc(Cc3ccccc3OC)c(=O)oc2c1
Activity [1]: inactive | Activity (Cannabinoid receptor 2 [2]): 47% | Activity (Cannabinoid receptor 1 [4]): 51% | Activity [6]: 33% | IC50 [7]: > 10 µM | Activity [13]: 31% | IC50 [8]: > 10 µM

Cc1ccc(C(C)C)c2cc(Cc3ccccc3O)c(=O)oc12
Activity [1]: inactive | Activity (Cannabinoid receptor 2 [2]): 24% | Activity (Cannabinoid receptor 1 [4]): 31% | Activity [6]: 32% | IC50 [7]: > 10 µM | IC50 [8]: 1.77 µM

CCCCCCCC(C)(C)c1cc(O)c2cc(Cc3ccccc3O)c(=O)oc2c1
Activity (Cannabinoid receptor 2 [11]): Active | Activity [1]: inactive | Kb [14]: 0.561 µM | IC50 [7]: 12.5 µM | IC50 [8]: 0.113 µM | inhibition [8]: Dose-dependent effect

CCCCCCC(C)(C)c1cc(O)c2cc(Cc3ccccc3)c(=O)oc2c1
Activity (Cannabinoid receptor 2 [11]): Active | Activity (Cannabinoid receptor 1 [15]): Active | Activity [1]: inactive | IC50 [7]: 8.1 µM | IC50 [8]: 0.358 µM

CCCCCc1cc(OC)c2cc(Cc3cccc(OC)c3)c(=O)oc2c1
Activity (Cannabinoid receptor 2 [11]): Active | Activity (Cannabinoid receptor 1 [15]): Active | Activity [1]: inactive | Kb [14]: 16.5 µM | Activity [6]: 33% | IC50 [7]: > 10 µM | IC50 [8]: 3.23 µM | Kb ([8]; read-out: pA2 (converted)): 7.94 pM

CCCCCCC(C)(C)c1cc(O)c2cc(Cc3ccccc3O)c(=O)oc2c1
Activity (Cannabinoid receptor 2 [11]): Active | Activity [1]: inactive | IC50 [7]: 15.9 µM | IC50 [8]: 0.261 µM

CCCCC1(c2cc(O)c3cc(Cc4ccccc4O)c(=O)oc3c2)CCCC1
Activity (Cannabinoid receptor 2 [11]): Active | Activity [1]: inactive | Activity [6]: 57% | IC50 [8]: 0.854 µM

CCCCCc1cc(OC)c2cc(Cc3ccccc3OC)c(=O)oc2c1
Activity (Cannabinoid receptor 2 [11]): Active | Activity (Cannabinoid receptor 1 [15]): Active | Activity [1]: inactive | Activity [6]: 20% | IC50 [7]: > 10 µM | IC50 [8]: 6.35 µM

CCCCC/C=C\C/C=C\C/C=C\C/C=C\CCCC(=O)O[C@H](CO)COP(=O)(O)O[C@@H]1[C@H](O)[C@H](O)[C@@H](O)[C@H](O)[C@H]1O
EC50 [16]: 1 µM

CCCCCc1cc(OC)c2cc(Cc3ccc(Br)cc3)c(=O)oc2c1
inhibition (Cannabinoid receptor 2 [9]): Active | inhibition (Cannabinoid receptor 1 [10]): Active | Activity [1]: inactive | Ki (Cannabinoid receptor 2 [3]): 0.578 µM | Ki (Cannabinoid receptor 1 [5]): 10.2 µM | Activity [6]: 30% | IC50 [7]: > 10 µM | IC50 [8]: 3.76 µM

CCCCC1(c2cc(OC)c3cc(Cc4ccccc4OC)c(=O)oc3c2)CCCCC1
Activity [1]: inactive | Activity (Cannabinoid receptor 2 [2]): 45% | Ki (Cannabinoid receptor 2 [3]): ≥ 10 µM | Activity (Cannabinoid receptor 1 [4]): 42% | Ki (Cannabinoid receptor 1 [5]): ≥ 10 µM | Activity [6]: 33% | IC50 [7]: > 10 µM | Activity [13]: 44% | IC50 [8]: > 10 µM

CCCCCc1cc(OC)c2cc(Cc3ccc(Cl)cc3)c(=O)oc2c1
inhibition (Cannabinoid receptor 1 [10]): Active | Activity (Cannabinoid receptor 2 [11]): Active | Activity [1]: inactive | Ki (Cannabinoid receptor 2 [3]): 0.578 µM | Ki (Cannabinoid receptor 1 [5]): 0.613 µM | Activity [6]: 50% | IC50 [7]: 10 µM | IC50 [8]: 3.29 µM

CCCc1cc(O)c2c(c1)OC(C)(C)[C@@H]1CCC(C)=C[C@@H]21
Activity [12]: 50%

CCCCC1(c2cc(O)c3cc(Cc4ccccc4O)c(=O)oc3c2)CCCCC1
Activity (Cannabinoid receptor 2 [11]): Active | Activity [1]: inactive | Activity [6]: 59% | IC50 [7]: ≥ 10 µM | IC50 [8]: 0.961 µM
